This assay can be described thus: inhibitors of GR-EGFP nuclear translocation, primary screen, dynein cargo transport inhibitor project, imaging, high-content, 3617.4 mouse cells (AID 1381). As to conditions: stimulated with dexamethasone, 1 µM. The procedure, abridged: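 Buffer or medium: tet-free medium with charcoal-stripped serum / Also added: dexamethasone agonist, 1.0 µM final, for 30 min / Timing: induction 48 h, compound 1 h, agonist 30 min / Measured by: high-content fluorescence imaging after fixation / Read-out: nuclear-to-cytoplasmic GR-EGFP distribution per well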

The mark [1] stands for this setting: measured here: cell count per field, at 20 µM.
Where [2] appears, read: measured here: cytoplasmic GR-EGFP intensity, at 20 µM, stronger effect = higher value.
Where [3] appears, read: measured here: nuclear GR-EGFP intensity, at 20 µM, stronger effect = lower value.
The mark [4] stands for this setting: measured here: cell count per field, at 50 µM.
The mark [5] stands for this setting: measured here: cytoplasmic GR-EGFP intensity, at 50 µM, stronger effect = higher value.
The mark [6] stands for this setting: measured here: nuclear GR-EGFP intensity, at 50 µM, stronger effect = lower value.

Hit rate of the full screen: of about 220,000 compounds, about 1,000 (0.45%) were called active.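 Rule for the calls: active = plate z-score of nuclear minus cytoplasmic receptor signal below a set negative limit, without overly bright fluorescence or cell loss (cut at about -3.5 in these data, passing the limit was not always enough); inactive = the rest, inconclusive results apart.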 For the sample, actives were picked, then their nearest neighbours and some compounds at random.

Here are results for 43 molecules from PubChem BioAssay AID1381 (University of Pittsburgh Molecular Library Screening Center, 2008).

Take `C/C(N)=C(/C#N)C(=O)COC(=O)c1cc(-c2cccc(Br)c2)nc2ccccc12`: the z-score is 0.554 (inactive) (at 20 µM, stronger effect = lower value); -0.985 under setting [1]; -0.242 under setting [2]; 0.468 under setting [3].
The corresponding values for `O=C(Nc1ccccc1Cl)/C(Cl)=C(\Cl)S(=O)c1ccccc1` (configuration not stated) are -7.75 (active), 0.218, 2.93 and -2.78.
Taken in the same sequence, the figures for `O=Cc1ccc(Oc2cccc(C(F)(F)F)c2)nc1` were 1.74 (inactive), -2.12, 0.359 and 1.33.
In the case of `CC(=O)N/C(=C\c1ccc(F)cc1)C(=O)NC(Cc1ccccc1)C(=O)O` (configuration not stated), the z-score is, setting by setting: (at 20 µM, stronger effect = lower value) -0.458 (inactive); under setting [1], 0.748; under setting [2], -0.217; under setting [3], 0.179.
Taken in the same sequence, the figures for `O=C(CCc1nnc(CCCCc2ccccc2)o1)NC(c1cccnc1)C(F)(F)F` (configuration not stated) were -0.699 (inactive), 1.17, -0.266 and -0.517.
For `Cc1c(C(=O)Nc2ccccc2)sc2nc3n(c(=O)c12)CCCCC3`, the z-score by setting is: (at 20 µM, stronger effect = lower value) 0.507 (inactive); under setting [1], 0.149; under setting [2], -0.32; under setting [3], 0.154.
Taken in the same sequence, the figures for `COc1ccc(C(=O)NCC(=O)N/N=C/c2ccc([N+](=O)[O-])s2)cc1OC` were -0.653 (inactive), 0.617, -0.211 and -0.24.
Consider `COc1ccc(C)cc1NC(=S)Nc1ccccc1SC`, for which the z-score (at 20 µM, stronger effect = lower value) was -0.497 (inactive); the z-score under setting [1] came out at 0.252; the z-score under setting [2] is -0.293; the z-score under setting [3] was -0.178.
The corresponding values for `O=[N+]([O-])c1cc(S(=O)(=O)CCCN2CCOCC2)ccc1F` are -4.25 (active), 0.317, 1.15 and -2.3.
Taken in the same sequence, the figures for `O=C(/C=C/c1cnc2ccccc2n1)NC1CCCCCC1` were 0.072 (inactive), -0.372, -0.262 and -0.0867.
For the molecule `CCOC(=O)CN(Cc1ccc(OC)c(OC)c1)S(=O)(=O)c1ccc(OC)cc1`, the z-score is -0.369 (inactive) (at 20 µM, stronger effect = lower value); 0.666 under setting [1]; -0.0278 under setting [2]; 0.0349 under setting [3].
Taken in the same sequence, the figures for `O=C(CCl)N(Cc1cccc([N+](=O)[O-])c1)c1cccc(Cl)c1` were -4.69 (active), -1.23, 2.38 and -2.48.
The corresponding values for `NS(=O)(=O)c1ccc(CCNC(=O)NC2CCCCC2)cc1` are 0.431 (inactive), 0.299, -0.269 and 0.126.
Taken in the same sequence, the figures for `O=C(Nc1ccccc1)OCc1cc(-c2ccc(Cl)cc2)on1` were 1.93 (inactive), -1.86, -0.165 and 1.78.
For the molecule `O=C(Nc1cccc([N+](=O)[O-])c1)Nc1ccc(Cl)cn1`, the z-score runs as follows: (at 20 µM, stronger effect = lower value) 0.686 (inactive); under setting [1], -0.334; under setting [2], -0.0491; under setting [3], 0.778.
Taken in the same sequence, the figures for `Cc1nnc(SCCCCSc2nnc(C)c(=O)[nH]2)[nH]c1=O` were -0.311 (inactive), -0.339, -0.259 and -0.0707.
The corresponding values for `O=[N+]([O-])c1ccc(NCCCN2CCOCC2)c(Cl)c1` are 0.346 (inactive), -0.149, 0.0336 and 0.676.
For `Cc1cc(C(=O)NCCc2ccc(Cl)cc2)n(-c2ccccc2)n1`, the z-score (at 20 µM, stronger effect = lower value) is -5.24 (active); the z-score under setting [1] stood at -1.31; the z-score under setting [2] was 0.343; the z-score under setting [3] is -3.12.
The corresponding values for `COCCN(CCOC)C(=S)Nc1ccccc1Cl` are -0.23 (inactive), 0.546, 0.025 and -0.44.
In the case of `Cc1ccc(-c2cc(C(=O)NCC3CCCO3)c3ccccc3n2)o1` (configuration not stated), the z-score by setting is: (at 50 µM, stronger effect = lower value) -4.29 (active); under setting [4], 0.456; under setting [5], 0.668; under setting [6], -1.96.
Take `CC(=O)NC1(c2ccc(F)cc2)CCN(C(=O)c2c(F)cccc2F)CC1`: the z-score by setting is: (at 20 µM, stronger effect = lower value) -0.575 (inactive); under setting [1], 1.07; under setting [2], -0.235; under setting [3], -0.241.
Take `CCOC(=O)c1cnc2[nH]c3ccccc3n2c1=O`: the z-score is -0.506 (inactive) (at 20 µM, stronger effect = lower value); -0.246 under setting [1]; 0.0235 under setting [2]; -0.197 under setting [3].
The corresponding values for `CCOC(=O)C1=C(CC)OC(N)=C(C#N)C1c1ccc(F)cc1F` (configuration not stated) are -3.05 (inactive), -0.462, 0.472 and -1.28.
Taken in the same sequence, the figures for `CC(C)Sc1nnc([C@H](Cc2ccccc2)NC(=O)OC(C)(C)C)o1` were -1.61 (inactive), 1.71, 0.279 and -0.731.
The corresponding values for `O=c1[nH]c(N2CCN(Cc3ccc4c(c3)OCO4)CC2)nc2c1CCCC2` are -1.03 (inactive), 2.27, -0.309 and -0.0483.
Regarding `CC(=O)c1cc(C#N)c(SCC(=O)Nc2nccs2)nc1C`, the z-score (at 20 µM, stronger effect = lower value) is 0.633 (inactive); the z-score under setting [1] was -0.767; the z-score under setting [2] was -0.205; the z-score under setting [3] turned out to be 1.
As to `Clc1cccc(-c2nc3nc4ccccc4nc3n2Cc2ccco2)c1`, the z-score is -4.09 (active) (at 20 µM, stronger effect = lower value); 0.0368 under setting [1]; 2.09 under setting [2]; -1.78 under setting [3].
Taken in the same sequence, the figures for `O=C1c2ccccc2NC(c2ccccn2)N1NS(=O)(=O)c1ccccc1` (configuration not stated) were -1.12 (inactive), 1.24, -0.348 and -0.844.
The corresponding values for `Cc1ccc(S(=O)(=O)NC(=O)N2CCCN(Cc3ccc(F)cc3)CC2)cc1` are -0.425 (inactive), 0.12, -0.231 and -0.245.
Taken in the same sequence, the figures for `COC(=O)c1ccc(CSc2nnc(N)s2)o1` were -0.747 (inactive), 0.802, -0.292 and -0.243.
Regarding `CC(=O)Nc1ccccc1OC(=O)N1CCOCC1`, the z-score reads like this: (at 50 µM, stronger effect = lower value) -0.424 (inactive); under setting [4], 0.445; under setting [5], -0.192; under setting [6], -0.0276.
Regarding `O=S1(=O)CCC(NC(=S)SCc2ccccc2Br)C1` (configuration not stated), the z-score is -3.97 (active) (at 20 µM, stronger effect = lower value); -0.868 under setting [1]; 1.57 under setting [2]; -1.78 under setting [3].
With `C=CCn1cc(C(=O)NCc2ccc(Cl)cc2)c(=O)c2cc(S(=O)(=O)N(CC)CC)ccc21`, the z-score is 0.479 (inactive) (at 20 µM, stronger effect = lower value); -0.781 under setting [1]; -0.191 under setting [2]; 1.32 under setting [3].
With `COc1ccc(NC(=S)Nc2ccccc2Cl)cn1`, the z-score (at 20 µM, stronger effect = lower value) was 1.03 (inactive); the z-score under setting [1] came out at -0.0291; the z-score under setting [2] was -0.33; the z-score under setting [3] came out at 0.285.
For the molecule `O=C(NCc1cccnc1)c1cccc(-c2cc3ccccc3oc2=O)c1`, the z-score is, setting by setting: (at 20 µM, stronger effect = lower value) -0.31 (inactive); under setting [1], 0.631; under setting [2], -0.22; under setting [3], -0.235.
`COC(=O)[C@@H]1CC[C@H](C)[C@@H](c2ccc(C)cc2)N1C(=O)c1ccc(/C=N/O[C@H](C)c2cn([C@@H]3COC[C@H]3O)nn2)cc1`: the z-score is, setting by setting: (at 20 µM, stronger effect = lower value) 0.697 (inactive); under setting [1], 0.326; under setting [2], -0.241; under setting [3], 0.639.
Taken in the same sequence, the figures for `Cc1cc(NC(=O)CSc2nc3cc(Cl)ccc3c(=O)n2Cc2ccco2)no1` were 2.31 (inactive), -1.55, -0.306 and 1.39.
The corresponding values for `O=C(Nc1ccn(Cc2ccccc2)n1)c1n[nH]c([N+](=O)[O-])c1Cl` are 1.15 (inactive), -1.23, -0.194 and 0.757.
Taken in the same sequence, the figures for `CC(=O)Nc1cccc([N+](=O)[O-])c1` were 0.101 (inactive), 0.386, -0.384 and 0.092.
`CCC1=C/C(=C\c2ccc3c(c2)OCO3)C(=O)S1`: the z-score is, setting by setting: (at 20 µM, stronger effect = lower value) -3.72 (active); under setting [1], 0.295; under setting [2], 0.919; under setting [3], -1.39.
Taken in the same sequence, the figures for `Cn1c2ccccc2c(=O)c2c(=O)n(Cc3ccco3)c(COc3ccccc3)nc21` were 0.301 (inactive), -0.271, -0.198 and 0.291.
The corresponding values for `S=c1[nH]nc(-c2cccnc2)n1/N=C/C(Cl)=C\c1ccccc1` are -0.315 (inactive), -1.55, 0.22 and 0.116.
Taken in the same sequence, the figures for `Cc1cccc(OP(=O)(Nc2c(C)n(C)n(-c3ccccc3)c2=O)Oc2cccc(C)c2)c1` were 1.6 (inactive), -1.31, -0.218 and 1.25.
